Legend:
[1] = Cytotoxicity against feline CRFK cells by MTS assay; format: cell-based, Felis catus; conditions: cat
[2] = Cytotoxicity against human HeLa cells assessed as drug level causing microscopically detectable alteration of normal cell morphology after 3 days; format: cell-based
In short: (§1)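 Serial compound dilutions added to confluent HeLa or Vero monolayers. MCC = minimum concentration causing microscopically detectable alteration of cell morphology after 3 days of incubation.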

[3] = Cytotoxicity against MDCK cells by MTS assay; format: cell-based, Canis lupus familiaris; conditions: dog
[4] = target: Human immunodeficiency virus type 1 reverse transcriptase (Human immunodeficiency virus 1, UniProt Q72547, K103N); assay: Inhibition of HIV1 reverse transcriptase p66/p51 K103N mutant; conditions: read-out: IC50
In short: (§2)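 Substrate was 0.5 µg poly(rA)/oligo(dT) 10:1 (0.3 µM 3′-OH ends) with 10 µM [³H]dTTP, at 37 °C. Acid-precipitable radioactivity was counted on GF/C filters after TCA washes.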

[5] = tested on: Respiratory syncytial virus; assay: Antiviral activity against RSV Long in human HeLa cells assessed as protection against virus-induced cytopathicity; format: functional, organism-based
In short: (§3)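 Confluent cell monolayers inoculated with 100 CCID₅₀ virus. After 1-2 h adsorption, residual virus removed and cultures incubated with varying compound concentrations. Cytopathicity scored once it reached completion in untreated infected controls. EC₅₀ = dose reducing virus-induced cytopathogenicity by 50%.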

[6] = Cytotoxicity against african green monkey Vero cells assessed as drug level causing microscopically detectable alteration of normal cell morphology after 3 days; format: cell-based; conditions: chlorocebus sabaeus; in short: as §1
Influenza A virus [7] = assay: Antiviral activity against influenza H1N1 virus in MDCK cells assessed as reduction of virus-induced cytopathicity by MTS method; format: functional, organism-based; conditions: Influenza A virus, H1N1, MDCK
Sindbis virus = assay: Antiviral activity against Sindbis virus in african green monkey Vero cells assessed as protection against virus-induced cytopathicity; format: functional, organism-based; in short: as §3
[8] = Cytotoxicity against MDCK cells assessed as drug level causing microscopically detectable alteration of normal cell morphology; format: cell-based, Canis lupus familiaris; conditions: dog
Felid alphaherpesvirus 1 = assay: Antiviral activity against Feline herpesvirus in feline […] cells assessed as inhibition of virus-induced cytopathicity; format: functional, organism-based
Coxsackievirus B4 [9] = assay: Antiviral activity against Coxsackievirus B4 in african green monkey Vero cells assessed as protection against virus-induced cytopathicity; format: functional, organism-based; conditions: Enterovirus B; in short: as §3
Influenza B virus [10] = assay: Antiviral activity against influenza B virus in MDCK cells assessed as reduction of virus-induced cytopathicity by visual cytopathic effect scoring method; format: functional, organism-based
[11] = Cytotoxicity against human HEL cells assessed as drug level causing microscopically detectable alteration of normal cell morphology after 3 days; format: cell-based
Influenza A virus H3N2 [12] = assay: Antiviral activity against influenza H3N2 virus in MDCK cells assessed as reduction of virus-induced cytopathicity by visual cytopathic effect scoring method; format: functional, organism-based
Influenza A virus H3N2 [13] = assay: Antiviral activity against influenza H3N2 virus in MDCK cells assessed as reduction of virus-induced cytopathicity by MTS method; format: functional, organism-based
L1210 = assay: Antiproliferative activity against mouse L1210 cells after 2 days; format: cell-based; conditions: L1210, 48 h
In short: (§4)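 Cells seeded at 5 × 10⁴ to 7.5 × 10⁴ cells/200 µL with or without serial compound dilutions; incubated at 37 °C for 2 days (L1210) or 3 days (Molt4/C8, CEM). Cell numbers counted with a Coulter counter. CC₅₀ = concentration reducing proliferation by 50% versus untreated controls, read from plots of cell number (% of control) against concentration. Means of at least two independent experiments.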

Human alphaherpesvirus 1 [14] = assay: Antiviral activity against HSV1 KOS in human HEL cells assessed as protection against virus-induced cytopathicity; format: functional, organism-based; conditions: Human alphaherpesvirus 1, KOS
[15] = tested on: Vesicular stomatitis virus; assay: Antiviral activity against VSV in human HeLa cells assessed as protection against virus-induced cytopathicity; format: functional, organism-based
CCRF-CEM = assay: Antiproliferative activity against human CEM cells after 3 days; format: cell-based; conditions: 72 h; in short: as §4
Human alphaherpesvirus 2 = assay: Antiviral activity against HSV2 G in human HEL cells assessed as protection against virus-induced cytopathicity; format: functional, organism-based; conditions: Human alphaherpesvirus 2, strain G; in short: as §3
[16] = Antiproliferative activity against human Molt4/C8 cells after 3 days; format: cell-based; conditions: MOLT-4, 72 h; in short: as §4
Influenza A virus [17] = assay: Antiviral activity against influenza H1N1 virus in MDCK cells assessed as reduction of virus-induced cytopathicity by visual cytopathic effect scoring method; format: functional, organism-based
Influenza B virus [18] = assay: Antiviral activity against influenza B virus in MDCK cells assessed as reduction of virus-induced cytopathicity by MTS method; format: functional, organism-based
[19] = tested on: Human immunodeficiency virus 1; assay: Antiviral activity against HIV1 3B in human CEM cells assessed as protection against virus-induced cytopathicity after 4 days; format: functional, organism-based; conditions: Human immunodeficiency virus 1, 3B, CCRF-CEM, 96 h
In short: (§5)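 CEM cells (~3 × 10⁵ cells/mL) infected with ~100 CCID₅₀ per mL of HIV-1 (IIIB) or HIV-2 (ROD), then seeded into wells containing compound dilutions. After 4 days at 37 °C, syncytium (giant cell) formation was examined microscopically. EC₅₀ = concentration protecting CEM cells from HIV cytopathicity by 50%.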

Human alphaherpesvirus 1 [20] = assay: Antiviral activity against thymidine kinase deficient and acyclovir resistant HSV1 KOS in human HEL cells assessed as protection against virus-induced cytopathicity; format: functional, organism-based; conditions: Human alphaherpesvirus 1, KOS
Coxsackievirus B4 [21] = assay: Antiviral activity against Coxsackievirus B4 in human HeLa cells assessed as protection against virus-induced cytopathicity; format: functional, organism-based; conditions: Enterovirus B; in short: as §3
[22] = target: Human immunodeficiency virus type 1 reverse transcriptase (Human immunodeficiency virus 1, UniProt Q72547); assay: Inhibition of HIV1 reverse transcriptase p66/p51; conditions: read-out: IC50
[23] = tested on: Human immunodeficiency virus 2; assay: Antiviral activity against HIV2 ROD in human CEM cells assessed as protection against virus-induced cytopathicity after 4 days; format: functional, organism-based; conditions: Human immunodeficiency virus 2, ROD, CCRF-CEM, 96 h; in short: as §5
[24] = tested on: Vesicular stomatitis virus; assay: Antiviral activity against VSV in human HEL cells assessed as protection against virus-induced cytopathicity; format: functional, organism-based
Feline coronavirus = assay: Antiviral activity against Feline coronavirus in feline […] cells assessed as inhibition of virus-induced cytopathicity; format: functional, organism-based; conditions: Alphacoronavirus 1
Human respirovirus 3 = assay: Antiviral activity against Parainfluenza virus type 3 in african green monkey Vero cells assessed as protection against virus-induced cytopathicity; format: functional, organism-based; conditions: Human respirovirus 3, Vero; in short: as §3
[25] = tested on: Mammalian orthoreovirus 1; assay: Antiviral activity against Reovirus 1 in african green monkey Vero cells assessed as protection against virus-induced cytopathicity; format: functional, organism-based; conditions: Mammalian orthoreovirus 1, Vero; in short: as §3
Punta Toro virus = assay: Antiviral activity against Punta Toro virus in african green monkey Vero cells assessed as protection against virus-induced cytopathicity; format: functional, organism-based; in short: as §3
[26] = target: Human immunodeficiency virus type 1 reverse transcriptase (Human immunodeficiency virus 1, UniProt Q72547, Y181I); assay: Inhibition of HIV1 reverse transcriptase p66/p51 Y181I mutant; conditions: read-out: IC50; in short: as §2
Vaccinia virus = assay: Antiviral activity against Vaccinia virus Lederle in human HEL cells assessed as protection against virus-induced cytopathicity; format: functional, organism-based; conditions: Orthopoxvirus vaccinia
[27] = target: Human immunodeficiency virus type 1 reverse transcriptase (Human immunodeficiency virus 1, UniProt Q72547, L100I); assay: Inhibition of HIV1 reverse transcriptase p66/p51 L100I mutant; conditions: read-out: IC50; in short: as §2

Row | Compound | CC50 [1] [µM] | MCC at 72 h [2] [µM] | CC50 [3] [µM] | IC50 [4] [nM] | EC50 [5] [µM] | MCC at 72 h [6] [µM] | EC50 (Influenza A virus [7]) [µM] | EC50 (Sindbis virus) [µM] | MCC [8] [µM] | EC50 (Felid alphaherpesvirus 1) [µM] | EC50 (Coxsackievirus B4 [9]) [µM] | EC50 (Influenza B virus [10]) [µM] | MCC at 72 h [11] [µM] | EC50 (Influenza A virus H3N2 [12]) [µM] | EC50 (Influenza A virus H3N2 [13]) [µM] | IC50 (L1210) [µM] | EC50 (Human alphaherpesvirus 1 [14]) [µM] | EC50 [15] [µM] | IC50 (CCRF-CEM) [µM] | EC50 (Human alphaherpesvirus 2) [µM] | also measured
1 | Cc1cc(C)cc(S(=O)(=O)c2c(C(=O)NCCC(N)=O)[nH]c3ccc(Cl)c(F)c23)c1 | 45.3 | 100 | 24.3 | 783 | 16 | 100 | > 20 | > 20 | 100 | > 20 | > 20 | > 20 | 100 | > 20 | > 20 | 42 | > 20 | > 20 | 30 | > 20 | IC50 [16]: 33 µM; EC50 (Influenza A virus [17]): > 20 µM; EC50 (Influenza B virus [18]): > 20 µM; EC50 [19]: 2 nM; EC50 (Human alphaherpesvirus 1 [20]): > 20 µM; EC50 (Coxsackievirus B4 [21]): 9 µM; IC50 [22]: 34 nM; EC50 [23]: > 10 µM; EC50 [24]: > 20 µM; EC50 (Feline coronavirus): > 20 µM; EC50 (Human respirovirus 3): > 20 µM; EC50 [25]: > 20 µM; EC50 (Punta Toro virus): > 20 µM; IC50 [26]: 7.16 µM; EC50 (Vaccinia virus): > 20 µM; IC50 [27]: 130 nM
2 | Cc1cc(C)cc(S(=O)(=O)c2c(C(=O)NC(C)C(N)=O)[nH]c3ccc([N+](=O)[O-])cc23)c1 (configuration not stated) | 82.1 | > 100 | 95.9 | 362 | > 100 | > 100 | > 20 | > 100 | 100 | > 20 | > 100 | > 20 | 100 | > 20 | > 20 | 96 | > 20 | > 100 | 66 | > 20 | IC50 [16]: 44 µM; EC50 (Influenza A virus [17]): > 20 µM; EC50 (Influenza B virus [18]): > 20 µM; EC50 [19]: 3.8 nM; EC50 (Human alphaherpesvirus 1 [20]): > 20 µM; EC50 (Coxsackievirus B4 [21]): ≥ 20 µM; IC50 [22]: 22 nM; EC50 [23]: > 10 µM; EC50 [24]: > 20 µM; EC50 (Feline coronavirus): > 20 µM; EC50 (Human respirovirus 3): > 100 µM; EC50 [25]: > 100 µM; EC50 (Punta Toro virus): > 100 µM; IC50 [26]: 4.21 µM; EC50 (Vaccinia virus): > 20 µM; IC50 [27]: 209 nM
